Compound activity (PubChem)
RAM inhibit = blocks the yeast RAM network | S. cerevisiae dse1pr::URA3 reporter, 5-FOA growth OD615, 2 d; analog-sensitive cbk1-as2 kinase mutant strain | inhibition, % at 50 µM | 190,000 tested, 1.8% active | AID 868;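 active = inhibition above a set limit, 3 SD over mean compound inhibition, cut at about 8.4% in these data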;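 note: 0% = DMSO-only wells with no growth and 100% = 10 µM 1-NA-PP1 full growth; inhibition rescues growth on 5-FOA so higher OD means more RAM inhibition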
Yeast lifespan up = extends the lifespan of yeast. inhibition of the nicotinamide effect, % at 10 µM. 130,000 tested, 0.68% active. S. cerevisiae growth with nicotinamide, OD615; deaD strain in restrictive glucose medium;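 active = inhibition above a set limit, placed 3 SD over the median of all compounds, cut at about 26% in these data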;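 note: 0% = nicotinamide-treated wells and 100% = cells grown without nicotinamide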
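Test system – modified budding yeast, DeaD strain · Compound – single dose 10 µM compound, 0.25% DMSO · Times – culture preincubation 4 h, compound exposure 48 h, both 30 °C · Detection – optical density (absorbance) at 615 nm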
BB579 growth dn = chemicals that inhibit yeast BB579 growth in restrictive medium (lifespan-shortening candidates) | S. cerevisiae BB579 growth, OD615, 48 h | inhibition, % at 10 µM | 140,000 tested, 0.51% active;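 active = inhibition above a set limit, 3 SD over the mean compound inhibition, cut at about 44% in these data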
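Material: Saccharomyces cerevisiae DeaD strain BB579, replicative lifespan model yeast; buffer or medium: CSMM-D restrictive synthetic medium containing dextrose (glucose); compound: 10 µM single dose, DMSO 0.25%; timing: 48 h compound exposure at 30 °C after 4 h preincubation; signal: turbidity as optical density at 615 nm; benchmarks: positive control amphotericin B 10 µg/mL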
KCC2 mod = modulates chloride dependent transport by human KCC2; Q9H2X9; KCC2 cells, thallium flux FluoZin-2 fluorescence; B-score of Tl+ flux slope (higher = more flux/activation; lower = inhibition) at 10 µM; 190,000 tested, 2.2% active;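 active = thallium flux slope and its plate-corrected score both differing from the plate sample mean at a set confidence after two filtering rounds, in either direction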;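 note: slope of fluorescence scaled to starting intensity during 10 to 20 s after thallium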
Target sequence (Q9H2X9 whole entry, looked up): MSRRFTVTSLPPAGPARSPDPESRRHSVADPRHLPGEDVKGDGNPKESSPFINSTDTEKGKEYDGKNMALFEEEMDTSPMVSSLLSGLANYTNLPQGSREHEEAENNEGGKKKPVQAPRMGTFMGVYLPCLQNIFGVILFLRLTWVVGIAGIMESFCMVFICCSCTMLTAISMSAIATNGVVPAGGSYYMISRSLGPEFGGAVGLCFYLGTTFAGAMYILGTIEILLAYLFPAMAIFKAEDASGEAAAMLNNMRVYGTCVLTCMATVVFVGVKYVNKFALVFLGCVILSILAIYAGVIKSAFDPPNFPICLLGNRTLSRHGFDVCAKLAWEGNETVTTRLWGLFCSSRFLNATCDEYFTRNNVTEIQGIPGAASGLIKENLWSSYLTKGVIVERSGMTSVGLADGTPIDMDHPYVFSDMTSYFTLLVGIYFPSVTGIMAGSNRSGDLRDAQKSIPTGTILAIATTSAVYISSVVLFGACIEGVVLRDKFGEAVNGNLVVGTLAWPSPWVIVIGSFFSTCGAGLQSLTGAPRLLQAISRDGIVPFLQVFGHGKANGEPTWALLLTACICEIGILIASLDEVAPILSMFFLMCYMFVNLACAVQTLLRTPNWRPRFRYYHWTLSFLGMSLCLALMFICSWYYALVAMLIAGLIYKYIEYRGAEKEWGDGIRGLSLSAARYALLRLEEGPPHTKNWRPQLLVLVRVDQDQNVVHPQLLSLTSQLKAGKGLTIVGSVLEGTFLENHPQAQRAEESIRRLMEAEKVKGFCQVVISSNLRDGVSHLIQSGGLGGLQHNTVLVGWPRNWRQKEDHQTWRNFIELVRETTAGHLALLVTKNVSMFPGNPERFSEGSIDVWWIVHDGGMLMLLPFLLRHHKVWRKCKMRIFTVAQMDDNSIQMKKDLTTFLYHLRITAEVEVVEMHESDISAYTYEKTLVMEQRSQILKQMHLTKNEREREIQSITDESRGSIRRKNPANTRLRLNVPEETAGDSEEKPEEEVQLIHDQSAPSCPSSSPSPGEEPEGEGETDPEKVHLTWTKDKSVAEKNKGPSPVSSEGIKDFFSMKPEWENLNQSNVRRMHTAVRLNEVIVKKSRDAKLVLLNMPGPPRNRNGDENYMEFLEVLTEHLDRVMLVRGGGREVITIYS
WT yeast gro inh = growth inhibition of WT yeast, mitochondrial fusion screen | AID 1362 | mitochondrial fusion phenotypic screen, WT strain | inhibition, % at 10 µM | 190,000 tested, 2.1% active; in the data active = inhibition above about 58%; tested in S. cerevisiae
KCC2 secondary = confirmation of human KCC2 transport modulators; 3,700 tested, 15% active; shares compounds with KCC2 mod; normalised thallium flux (F/F0 slope) at 10 µM; HEK293-KCC2, thallium flux, FluoZin2 fluorescence; hits give high values;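 active = thallium flux slope above the same plate's solvent-only control mean plus 3 SD; inconclusive = the two replicate wells disagree; inactive = no significant difference from solvent-only control wells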
KCC2 bumet counter = thallium flux persisting under bumetanide in KCC2 cells, counter-screen secondary assay; shares compounds with KCC2 mod; HEK293-KCC2 + bumetanide/ouabain, thallium flux FluoZin2; hits give high values; normalized thallium flux at 10 µM; 3,700 tested, 49% active; AID 1714;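 active = thallium entry rate above the same plate's blocked-transporter control wells by more than 3 SD; inconclusive = the two repeat wells disagree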;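 note: raw slope of fluorescence over initial fluorescence between 10 and 20 s after thallium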
KCC2 secondary2 = KCC2 (human) modulation, second secondary assay. shares compounds with KCC2 mod. HEK293-KCC2, thallium flux FluoZin2 fluorescence; actives lie on both sides; F/F0 rise rate, 10–20 s post-thallium. normalized thallium flux at 10 µM. 3,700 tested, 23% active;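 active = thallium flux slope more than 3 SD above or below the plate's solvent-only control mean, mostly below; inconclusive = the two repeat wells disagreed; inactive = no significant shift from solvent-only controls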;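 note: raw slope with 0.1% DMSO as baseline and bumetanide as block control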
HEK counter1 = counter-screen for KCC2 modulators: effect in parental HEK293 cells; AID 1716; thallium flux rate (normalised fluorescence) at 10 µM; shares compounds with KCC2 mod; 3,700 tested, 46% active; thallium flux FluoZin2, ouabain; baseline-ratio fluorescence slope, 10–20 s after thallium;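 active = thallium flux rate significantly above the same plate's solvent-only control wells, beyond their mean plus 3 SD; inconclusive = the two replicate wells gave conflicting results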
KCC2 ouabain = KCC2 (human) modulation, ouabain retest; HEK293-KCC2, thallium flux FluoZin2 fluorescence; bidirectional: low = inhibitor, high = activator; 3,700 tested, 48% active; raw Tl+ flux slope (below DMSO = inhibition, above = activation) at 10 µM; AID 1717; shares compounds with KCC2 mod;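 active = thallium flux slope beyond 3 SD from same-plate DMSO control mean in most replicates, usually higher, sometimes lower; inconclusive = repeat tests gave conflicting results; inactive = no significant difference from controls in most replicates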;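 note: slope of initial-normalized fluorescence between seconds 10 and 20 after thallium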
HEK counter2 = parental HEK flux effect, counter-screen 2. shares compounds with KCC2 mod. HEK293 parental, thallium flux FluoZin-2 fluorescence slope. thallium flux slope at 10 µM. 3,700 tested, 33% active. AID 1718;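 active = thallium flux slope above the same plate's solvent-control mean plus 3 SD in both duplicate wells; inconclusive = duplicate wells that disagreed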;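 note: run without ouabain in cells lacking the KCC2 cotransporter; slope of fluorescence scaled to its starting value between 10 and 20 s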
* hit, by the source's call; ? = inconclusive; / = no result shown. In the library only some 5.5% were active in any assay of this set; here they are far more common.

SMILES	RAM inhibit	Yeast lifespan up	BB579 growth dn	KCC2 mod	WT yeast gro inh	KCC2 secondary	KCC2 bumet counter	KCC2 secondary2	HEK counter1	KCC2 ouabain	HEK counter2
COC(=O)n1c(=O)oc2ccc(S(=O)(=O)N3CCCCC3)cc21	/	/	/	0.0092	/	/	/	/	/	/	/
CC(C)CCN1C(=O)c2ccc(C(=O)Nc3c[nH]c(=O)[nH]c3=O)cc2C1=O	4	/	/	-1.5	0	/	/	/	/	/	/
O=C(O)Cc1ccc(NC(=S)Nc2cccc(Cl)c2Cl)cc1	1	24	-7	9.6*	7	0.0097	0.01*	0.034	0.014*	?	0.012
CCCCC(=O)N(Cc1nc2sc(C)c(C)c2c(=O)[nH]1)C1CCCC1	1	/	/	-1	5	/	/	/	/	/	/
O=C(CN1C(=O)NC2(CCCC2)C1=O)Nc1nc(-c2ccc(F)cc2)cs1	4	-2	13	-6.6*	8	0.0092	0.0066	0.027*	0.0075	0.014*	0.01
CCc1cccc(CC)c1NC(=S)NCC(c1cccnc1)N(C)C (stereo not drawn)	1	/	/	0.4	-5	/	/	/	/	/	/
CN(C)c1ccc(N=Nc2nc3ccccc3n2C)cc1	/	/	/	-2.3	/	/	/	/	/	/	/
O=C(COC(=O)c1ccc(O)cc1)Nc1ccc(Cl)cc1	1	/	/	-0.11	18	/	/	/	/	/	/
COc1ccc(OC)c(CN2CCN(c3ccccc3OC)CC2)c1	2	-8	-24	8.8*	17	0.0058	0.0051	0.031	0.0081	0.019	0.011
O=C(C[n+]1ccccc1)c1ccc(-c2ccccc2)cc1	1	/	/	-4.6*	10	0.015	0.0047	0.022*	0.0078	0.014	0.011
O=C(O)/C(=C\c1cccc([N+](=O)[O-])c1)c1ccc(S(=O)(=O)N2CCCCC2)s1	/	/	/	-3.9	/	/	/	/	/	/	/
Cc1[nH]c2ccccc2c1C(=O)COC(=O)CCS(=O)(=O)c1ccccc1Cl	4	1	-45	-3.1*	8	0.01	?	0.034	0.004	0.017*	0.012
Cc1ccc(-c2nn(-c3ccccc3)cc2NC(=O)CCl)cc1	0	/	/	0.43	-10	/	/	/	/	/	/
OCc1ccccc1N=c1ssnc1Cl	3	-6	16	/	3	/	/	/	/	/	/
CCn1c(NC(=O)c2ccccc2)nc2ccccc21	/	/	/	31*	/	0.0063	0.018*	0.032	0.016*	?	0.016*
COc1ccc2c(Cn3cnc4cc([N+](=O)[O-])ccc4c3=O)cc(=O)oc2c1	/	/	/	1.1	/	/	/	/	/	/	/
CCOC(=O)C1(CCOc2ccccc2)CCN(Cc2cccc(-n3cccn3)c2)CC1	2	/	/	-0.46	24	/	/	/	/	/	/
COc1ccc(-c2nc(-c3cccc([N+](=O)[O-])c3O)cc(=O)o2)cc1OC	2	-1	-11	0.9	-2	/	/	/	/	/	/
CC1CCCN(S(=O)(=O)c2ccc(NC(=O)CN3CCN(C)CC3)cc2)C1 (stereo not drawn)	1	-5	-95	-1	14	/	/	/	/	/	/
CCOP(=O)(c1ccc(N(C)C)cc1)C(O)c1ccc(Cl)cc1 (stereo not drawn)	0	-7	6	-5*	/	0.0081	0.0055	0.035	0.0041	0.02	0.012
Cc1ccc(C(=S)N2CCN(Cc3ccccc3)CC2)cc1	0	/	/	-3.3*	22	?	0.0064	0.031	0.0076	0.015*	0.011
O=C(NNC(=O)c1ccccc1Cl)c1ccccc1Cl	/	/	/	0.16	/	/	/	/	/	/	/
COc1ccc(NC(=O)c2n[nH]c(=O)c3ccccc23)cc1S(=O)(=O)N1CCCCC1	5	-4	-9	-0.74	-3	/	/	/	/	/	/
O=C(/C=C/c1ccccc1)CC(=O)c1ccccc1O	7	/	/	6.8*	10	0.0054	0.011*	0.031	0.013*	?	0.015*
COc1ccccc1CCNC(=O)/C(=C/c1cccnc1)NC(=O)c1ccccc1	3	0	-15	0.57	10	/	/	/	/	/	/
SMILES	RAM inhibit	Yeast lifespan up	BB579 growth dn	KCC2 mod	WT yeast gro inh	KCC2 secondary	KCC2 bumet counter	KCC2 secondary2	HEK counter1	KCC2 ouabain	HEK counter2
O=C(O)CCC(=O)Nc1ccccc1Oc1ccccc1	-1	/	/	-0.08	9	/	/	/	/	/	/
COc1cccc(-c2nc(CS(=O)(=O)CC(=O)NCc3ccccc3)c(C)o2)c1	3	-8	-24	-4.1*	2	0.0087	0.0058	0.037	0.0045	?	0.012
Cc1ccc(OCCN2C(=O)C(=O)c3cccc(C)c32)cc1	2	/	/	/	-1	/	/	/	/	/	/
O=c1c2cc3c(cc2[nH]c(=S)n1Cc1ccco1)OCO3	2	7	28	6.5*	11	?	0.027*	0.028	0.012*	?	0.01*
CC1(C)CC(=O)C/C(=N\NC(=O)CCc2ccc(S(=O)(=O)N3CCOCC3)cc2)C1	0	/	/	-0.75	1	/	/	/	/	/	/
O=C(CCC(=O)OC(C(=O)c1ccccc1)c1ccccc1)Nc1ccccc1 (stereo not drawn)	8	-29	-35	-0.13	6	/	/	/	/	/	/
Cc1onc(-c2ccccc2Cl)c1C(=O)NC(=S)Nc1ccc(C(C)C)cc1	/	/	/	9.9*	/	0.0076	0.013*	0.029	0.014*	?	0.013*
COC(=O)c1sc(NC(=S)NC(=O)c2ccccc2C)nc1C	1	/	/	92*	20	0.05*	0.15*	0.042*	0.1*	0.088*	0.033*
N#Cc1c(NC(=O)c2ccccc2Cl)n(Cc2ccccc2)c2nc3ccccc3nc12	3	2	-41	-4.6*	-1	0.0076	0.0062	0.029	0.0051*	0.014*	0.009
CCCCCCN1C(=O)C(O)=C(C(C)=O)C1c1ccc(Cl)cc1 (stereo not drawn)	4	-8	-12	-3.3*	-5	0.0093	?	0.03	0.0082	0.014*	0.011
Cc1[nH]n(-c2ccccc2)c(=O)c1/C=N/N(C)c1ccccc1	5	-6	-7	22*	-10	0.0067	0.05*	0.045*	0.032*	0.044*	0.035*
Cc1ccc(S(=O)(=O)/N=C(/NC(=S)Nc2cccc(C)c2)c2ccccc2)cc1	0	-22	-30	20*	3	0.0062	0.03*	0.042*	0.022*	0.035*	0.024*
